TAAR1 agonist: human TAAR1 agonism; Q96RJ0; CHO RD-HGA16 TAAR1, Fluo-8 calcium fluorescence; vehicle wells 0%, saturating PEA agonist 100%; activation, % at 3 µM; hit rate 0.99% among 360,000;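 active = activation above the mean activation of all test compounds in the run plus 3 SD, cut at about 38% in these data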
Target sequence (Q96RJ0 whole entry, looked up): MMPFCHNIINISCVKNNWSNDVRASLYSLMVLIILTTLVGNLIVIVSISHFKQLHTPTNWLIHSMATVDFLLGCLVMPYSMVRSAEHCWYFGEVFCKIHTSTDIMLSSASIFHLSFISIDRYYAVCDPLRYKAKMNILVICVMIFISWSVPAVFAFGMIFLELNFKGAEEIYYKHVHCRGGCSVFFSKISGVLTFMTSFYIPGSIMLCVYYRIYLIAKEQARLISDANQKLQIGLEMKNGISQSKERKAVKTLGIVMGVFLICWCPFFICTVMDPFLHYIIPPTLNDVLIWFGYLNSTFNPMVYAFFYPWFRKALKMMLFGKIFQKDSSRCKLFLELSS
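System: CHO-derived RD-HGA16 cells with stable Gα16 and human TAAR1. Times: 17-24 h plating, Fluo-8 75 min 37 °C, 30 min RT. Measured by: calcium-sensitive Fluo-8 signal, excitation 470-495, emission 515-575 nm. Read-out basis: % activation relative to PEA EC100 response. Control set: DMSO and PEA EC100. Repeats: no replicates (n 1).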
OX1R antag-1: antagonists of human orexin 1 receptor; O43613; CHO/OX1R cells, Fluo-8 calcium fluorescence, orexin A; inhibition, % at 5 µM; hit rate 0.43% among 330,000; AID 434989;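 active = inhibition above its plate's threshold, mean inhibition of all tested compounds on the plate plus 3 SD, cut at about 37% in these data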;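 note: 0% = orexin A challenge wells and 100% = SB-334867-A antagonist wells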
Target sequence (O43613 whole entry, looked up): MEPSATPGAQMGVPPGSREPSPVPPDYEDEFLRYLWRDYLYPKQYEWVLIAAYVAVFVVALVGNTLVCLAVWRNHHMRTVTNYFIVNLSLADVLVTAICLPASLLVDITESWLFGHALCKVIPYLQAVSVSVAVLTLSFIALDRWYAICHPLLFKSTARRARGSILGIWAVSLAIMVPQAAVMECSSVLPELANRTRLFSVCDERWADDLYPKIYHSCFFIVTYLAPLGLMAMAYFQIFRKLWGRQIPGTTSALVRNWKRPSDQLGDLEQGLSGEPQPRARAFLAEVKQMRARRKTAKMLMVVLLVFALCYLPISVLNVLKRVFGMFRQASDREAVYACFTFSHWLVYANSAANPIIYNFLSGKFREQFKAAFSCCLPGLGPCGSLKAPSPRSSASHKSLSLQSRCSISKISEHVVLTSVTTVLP
GPR7 antagonist: blocks human GPR7 receptor signaling; GPR7-expressing cells, fluorescence antagonist assay; inhibition, % at 4.4 µM; hit rate 1.1% among 290,000; AID 1861; in the data active = inhibition above about 16%, passing the limit was not always enough;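 note: cells stimulated with the agonist NPW; 0% = agonist with vehicle and 100% = vehicle without agonist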
TAAR1 antagonist: human TAAR1 antagonism; hit rate 1.5% among 360,000; CHO RD-HGA16 TAAR1, Fluo-8 calcium fluorescence, antagonist; inhibition, % at 3 µM; Q96RJ0;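 active = inhibition above a per-plate cutoff, the mean inhibition of test compounds on that plate plus 3 SD, cut at about 49% in these data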;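 note: 0% = DMSO plus EC80 beta-PEA response and 100% = DMSO alone without agonist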
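Test system: hTAAR1-expressing CHO RD-HGA16 cells, Gα16-coupled; Probe or stimulus: EC80 β-phenethylamine stimulus; Compound dosing: single nominal final test compound concentration of 3 µM; Timing: 140 s kinetic read after compound, 140 s after agonist; Signal: Fluo-8 calcium-sensitive fluorescence; Measure: % inhibition of agonist calcium response; Controls: DMSO and EC80 PEA controls.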
CHO parental Ca: counter-screen: ATP calcium response change in parental CHO cells | inhibition, % at 5.6 µM | hit rate 0.63% among 330,000 | parental CHO-K1, ATP-induced calcium, Fluo-8 fluorescence | AID 463079;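 active = inhibition above that plate's mean sample inhibition plus 3 SD, cut at about 26% in these data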;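 note: 0% = ATP-challenged DMSO wells and 100% = DMSO wells without ATP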
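Material: Parental CHO cells | Reagent: ATP | Compound dosing: Single nominal dose of 5.6 µM per compound | Detection: Intracellular calcium via Fluo-8 no-wash fluorescent dye | Read-out: % inhibition of ATP-induced calcium mobilization | Benchmarks: Low control ATP plus DMSO, high control DMSO only | Replicates: Singlicate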
OX1R antag-2: blocks the human orexin 1 receptor. hit rate 1.8% among 330,000. AID 485270. OX1R-expressing cells, FRET antagonist read-out. inhibition, % at 6.6 µM. O43613; in the data active = inhibition mostly above about 38%, no sharp cut-off; inactive = mostly below about 40%;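 note: 0% = agonist challenge alone and 100% = reference antagonist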
TAAR1 nonsel count: counter-screen for TAAR1 antagonists: nonselective antagonists; shares compounds with TAAR1 antagonist; counterscreen cell line, calcium fluorescence, antagonist mode; inhibition, % at 3 µM; hit rate 77% among 2,400; AID 651780; in the data active = inhibition above about 22%;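 note: CHO-Ga16 host cells stimulated with ATP at an EC80 level; 0% = agonist EC80 plus vehicle and 100% = vehicle without agonist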
TAAR1 antag conf: confirmation of human TAAR1 antagonists; inhibition, % at 3 µM; hit rate 40% among 2,400; TAAR1-expressing cells, fluorescence antagonist read-out; shares compounds with TAAR1 antagonist; in the data active = inhibition above about 49%;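 note: CHO-Ga16 host cells challenged with agonist PEA near its EC80; 0% = agonist at EC80 plus vehicle and 100% = vehicle with no agonist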
Ga16 nonsel ag: nonselective Ga16 agonism, counter-screen; Ga16-expressing cells, calcium fluorescence, agonist counterscreen; shares compounds with TAAR1 antagonist; hit rate 18% among 2,400; activation, % at 3 µM; in the data active = activation above about 12%;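 note: 0% = vehicle wells and 100% = saturating stimulus response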
TAAR1 ag count: TAAR1 agonism, antagonist counter-screen; shares compounds with TAAR1 antagonist; hTAAR1 cell line, fluorescence activation, agonist mode; activation, % at 3 µM; hit rate 2% among 2,400; AID 651955; in the data active = activation above about 37%;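 note: CHO cells stably expressing TAAR1 with calcium dye readout; 0% = DMSO vehicle and 100% = full agonist response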
An asterisk follows results filed as active; . = not tested or not shown. This is a sample that favours compounds with a hit; in the whole collection about 4.6% have one here.

SMILES	TAAR1 agonist	OX1R antag-1	GPR7 antagonist	TAAR1 antagonist	CHO parental Ca	OX1R antag-2	TAAR1 nonsel count	TAAR1 antag conf	Ga16 nonsel ag	TAAR1 ag count
COc1ccc(C)cc1-n1nnnc1SCc1nc2ccccc2s1	16	-17	3	54*	-8	43	27*	27	6	3
O=C(Cc1c[nH]c2ccccc12)Nc1ccc(Nc2cccnc2)c(-c2cc(F)cc(F)c2)c1	18	.	.	89*	.	.	36*	57*	14*	15
Cc1ccc2c(c1)-c1c(cnn1CC(=O)N1CCCN(Cc3ccccc3F)C1)CO2	14	-6	2	75*	-5	43*	28*	52*	10	10
C[C@H](NC(=O)c1nc[nH]c1C(=O)N[C@@H](C)C(=O)OCc1ccccc1)C(=O)OCc1ccccc1	6	-28	-10	58*	-25	26	20	36	2	0
C[C@H]1COc2cc(N3CCOCC3)ccc2S(=O)(=O)N1	1	.	.	12	.	.	.	.	.	.
Cc1ccc(S(=O)(=O)N(C)c2ccc(OC(=O)CN3C(=O)NC4(CCCC4)C3=O)cc2)cc1C	13	-23	.	82*	2	15	40*	51*	12*	8
CCOC(=O)[C@]12CCCC=C1N(Cc1cccc3ccccc13)C(=O)[C@H](CC(=O)NCCCOC)C2	0	.	.	0	.	.	.	.	.	.
O=C(C[C@H]1C/C=C\CC[C@H](Cc2ccc(F)cc2)C(=O)O[C@@H](c2ccccc2)CNC1=O)N[C@@H](CO)Cc1ccccc1	33	-11	.	59*	-16	10	35*	49*	10	12
Cc1sc(NC(=O)CSc2nnc3scc(-c4ccccc4)n23)c(C#N)c1C	9	-15	-5	4	-11	6	.	.	.	.
CCCCNC(=O)c1nc(-c2ccccc2)oc1-c1ccc(Cl)cc1	-1	.	.	-8	.	.	.	.	.	.
CCC(=O)N1CCN(c2ccccc2NC(=O)c2ccc(-c3cccc([N+](=O)[O-])c3)o2)CC1	12	-23	-15	55*	-23	12	26*	50*	6	2
Cc1ccc(OCC(=O)Nc2sc3c(c2C#N)CCC3)cc1	0	-40	0	51*	-18	26	0	-7	-1	0
Cc1cccc(Cn2nc(C(C)(C)C)cc2C(=O)Nc2ccc(F)cc2)c1	5	17	-17	70*	5	64	31*	48	3	6
O=S(=O)(c1ccc(C(F)(F)F)cc1)N1CCCc2nc(-c3ccc(Br)cc3)ccc21	0	.	.	-26	.	.	.	.	.	.
Cc1nn(-c2ccc(Cl)cc2)c(=O)c2ccccc12	2	-17	1	2	-1	3	.	.	.	.
C[C@H](NC(=O)c1ncn2c1C(=O)N[C@@H](C)C2)C(=O)OC(C)(C)C	4	.	.	-6	.	.	.	.	.	.
CCOc1cc2c(cc1OC)C(c1cccc([N+](=O)[O-])c1)NCC2 (stereo not drawn)	0	-16	-3	106*	-23	19	4	7	3	6
O=C(NCc1ccc2c(c1)OCO2)C1CCC(CNS(=O)(=O)c2ccc(Cl)cc2)CC1 (stereo not drawn)	9	2	0	49*	4	8	14	24	4	9
CCN(C(=O)COC(=O)CCC(=O)c1ccc(Cl)cc1)c1c(N)n(Cc2ccccc2)c(=O)[nH]c1=O	2	.	.	-8	.	.	.	.	.	.
Cc1ccc(-c2cc(C(=O)N/N=C/c3ccccc3)n[nH]2)o1	2	-17	-3	1	-8	20	.	.	.	.
Cn1cccc1/C=N\NC(=O)C1COc2ccc(C(C)(C)C)cc2O1 (stereo not drawn)	0	-3	-14	51*	-15	8	25*	39	7	1
Cc1cccc(C)c1NC(=O)CNC(=O)c1cccnc1	1	-3	-2	-19	1	12	.	.	.	.
O=C(CCCO)NNc1c2ccccc2nc2ccccc12	2	-4	-1	6	-1	13	.	.	.	.
COC(=O)C1=C(C)N(C)C(=NCc2ccc(OC)cc2)NC1c1cccc(Cl)c1 (stereo not drawn)	3	.	.	-8	.	.	.	.	.	.
COc1ccc(CCN2C(=S)N(C)C(=O)C2CC(=O)Nc2ccc(OC)cc2)cc1 (stereo not drawn)	13	-2	5	26	-11	6	.	.	.	.
SMILES	TAAR1 agonist	OX1R antag-1	GPR7 antagonist	TAAR1 antagonist	CHO parental Ca	OX1R antag-2	TAAR1 nonsel count	TAAR1 antag conf	Ga16 nonsel ag	TAAR1 ag count
COc1ccc(-c2cc(NC(=O)Cc3c[nH]c4ccccc34)ccc2Nc2cccnc2)cc1F	20	.	.	90*	.	.	39*	65*	10	12
CCOC(=O)C1=C(C(=O)OCC)C2N(Cc3ccc(Br)cc3)c3ccccc3[C@@]23C[C@@H](C(=O)OC)N(S(=O)(=O)c2cccs2)C3=N1 (stereo partly drawn)	0	.	.	-21	.	.	.	.	.	.
Nc1ccc(F)c(CN2CCN(c3ncc(Cc4ccccc4)cn3)CC2)c1	6	.	.	-11	.	.	.	.	.	.
C[C@]12CC[C@H]3C(=CCc4cc(O)ccc43)[C@@H]1CCC2=O	16	-2	7	83*	-4	8	35*	59*	12*	13
CSCC[C@H](N)C(=O)N1CCC(C(=O)N[C@H](C(=O)NCc2ccccc2F)C(C)C)CC1	1	-12	-8	7	-10	8	.	.	.	.
Cc1ccccc1-c1nc(C(=O)NCC2CCCO2)cc2c1[nH]c1ccccc12 (stereo not drawn)	0	-30	6	55*	-23	14	28*	37	5	0
O=C(CCC(=O)N1CCN(c2ccccn2)CC1)c1ccc(Cl)s1	2	-14	.	-19	-17	-1	.	.	.	.
O=C(COC(=O)c1ccccc1C(=O)c1ccc(Cl)c([N+](=O)[O-])c1)NC1CCCCCC1	13	48*	30*	74*	39*	21	35*	54*	9	10
COc1ccc(CCn2c(=N)c(S(=O)(=O)c3ccccc3)cc3c(=O)n4ccccc4nc32)cc1	2	-14	2	-10	-6	8	.	.	.	.
CCCCNC(=S)NC(=O)c1ccc([N+](=O)[O-])cc1	-3	-10	22	10	-11	36	.	.	.	.
O=C(N/N=C/c1ccc2cccc(OCc3ccccc3)c2n1)c1ccc(Br)cc1	10	-14	-15	62*	-24	12	21	47	4	2
O=C(COC(=O)c1cccc(S(=O)(=O)NCc2ccccc2)c1)c1ccc2c(c1)OCCO2	30	1	-2	63*	-4	18	35*	49*	9	7
